According to ChEMBL document CHEMBL3804761, “Synthesis of a stable and orally bioavailable englerin analogue” (Bioorg Med Chem Lett, 2016):

Tests used:
Assay type in all cases: functional
HT-29 = assay: Growth inhibition of human HT-29 cells assessed as cell growth at 10 uM incubated for 48 hrs by sulforhodamine B assay relative to control; settings: HT-29, 48 h, read-out: Activity
Method in brief: (§1)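 Run in the standard NCI 60-cell-line screen. Cells were exposed to drug for two days, and the read-out was sulforhodamine B staining. Compound was tested at a single final concentration of 10 µM in every line, and results are reported as growth percent.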

[1] = Growth inhibition of human SW620 cells assessed as cell growth at 10 uM incubated for 48 hrs by sulforhodamine B assay relative to control; settings: SW-620, 48 h, read-out: Activity; method in brief: as §1
M14 = assay: Growth inhibition of human M14 cells assessed as cell growth at 10 uM incubated for 48 hrs by sulforhodamine B assay relative to control; settings: M14, 48 h, read-out: Activity; method in brief: as §1
MDA-MB-435 = assay: Growth inhibition of human MDA-MB-435 cells assessed as cell growth at 10 uM incubated for 48 hrs by sulforhodamine B assay relative to control; settings: MDA-MB-435, 48 h, read-out: Activity; method in brief: as §1
SK-MEL-2 = assay: Growth inhibition of human SK-MEL-2 cells assessed as cell growth at 10 uM incubated for 48 hrs by sulforhodamine B assay relative to control; settings: SK-MEL-2, 48 h, read-out: Activity; method in brief: as §1
SK-MEL-5 = assay: Growth inhibition of human SK-MEL-5 cells assessed as cell growth at 10 uM incubated for 48 hrs by sulforhodamine B assay relative to control; settings: SK-MEL-5, 48 h, read-out: Activity; method in brief: as §1
[2] = Growth inhibition of human UACC62 cells assessed as cell growth at 10 uM incubated for 48 hrs by sulforhodamine B assay relative to control; settings: UACC-62, 48 h, read-out: Activity
Method in brief: (§2)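 NCI 60-cell line standard protocol, one-dose screen: single final concentration 10 µM, 2-day drug exposure, sulforhodamine B (SRB) endpoint; read-out is growth percent relative to untreated control.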

[3] = Growth inhibition of human OVCAR8 cells assessed as cell growth at 10 uM incubated for 48 hrs by sulforhodamine B assay relative to control; settings: OVCAR-8, 48 h, read-out: Activity; method in brief: as §1
NCI/ADR-RES = assay: Growth inhibition of human NCI/ADR-RES cells assessed as cell growth at 10 uM incubated for 48 hrs by sulforhodamine B assay relative to control; settings: read-out: Activity; method in brief: as §1
[4] = Growth inhibition of human Caki1 cells assessed as cell growth at 10 uM incubated for 48 hrs by sulforhodamine B assay relative to control; settings: CAKI-1, 48 h, read-out: Activity; method in brief: as §1
[5] = Growth inhibition of human TK10 cells assessed as cell growth at 10 uM incubated for 48 hrs by sulforhodamine B assay relative to control; settings: TK-10, 48 h, read-out: Activity; method in brief: as §2
MCF7 = assay: Growth inhibition of human MCF7 cells assessed as cell growth at 10 uM incubated for 48 hrs by sulforhodamine B assay relative to control; settings: MCF7, 48 h, read-out: Activity; method in brief: as §1
MDA-MB-468 = assay: Growth inhibition of human MDA-MB-468 cells assessed as cell growth at 10 uM incubated for 48 hrs by sulforhodamine B assay relative to control; settings: MDA-MB-468, 48 h, read-out: Activity; method in brief: as §1
A549 [6] = assay: Growth inhibition of human A549/ATCC cells incubated for 48 hrs by sulforhodamine B assay; settings: A549, 48 h; for TGI: read-out: pTGI (converted)
Method in brief: (§3)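 NCI 60-cell-line panel, standard protocol. Cells exposed to compound for two days, growth read by sulforhodamine B staining. Tested at five 10-fold dilutions, top concentration 100 µM, to give dose-response curves.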

NCI-H226 [7] = assay: Growth inhibition of human NCI-H226 cells incubated for 48 hrs by sulforhodamine B assay; settings: NCI-H226, 48 h; for TGI: read-out: pTGI (converted); method in brief: as §3
NCI-H460 = assay: Growth inhibition of human NCI-H460 cells incubated for 48 hrs by sulforhodamine B assay; settings: NCI-H460, 48 h; for CC50: read-out: pLC50 (the source's name) (converted); for TGI: read-out: pTGI (converted); method in brief: as §3
NCI-H522 = assay: Growth inhibition of human NCI-H522 cells incubated for 48 hrs by sulforhodamine B assay; settings: NCI-H522, 48 h; for TGI: read-out: pTGI (converted); method in brief: as §3
KM12 = assay: Growth inhibition of human KM12 cells incubated for 48 hrs by sulforhodamine B assay; settings: KM12, 48 h; for TGI: read-out: pTGI (converted); method in brief: as §3
[8] = Growth inhibition of human SW620 cells incubated for 48 hrs by sulforhodamine B assay; settings: SW-620, 48 h; for TGI: read-out: pTGI (converted)
Method in brief: (§4)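 Tested in the standard NCI 60-cell-line protocol with two-day drug exposure and a sulforhodamine B endpoint. Compounds were first screened at a single final concentration of 10 µM, reported as growth percent. They were then run as five 10-fold dilutions starting from a high concentration of 100 µM to give dose-response curves.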

[9] = Growth inhibition of human SF268 cells incubated for 48 hrs by sulforhodamine B assay; settings: SF-268, 48 h; for TGI: read-out: pTGI (converted); method in brief: as §3
[10] = Growth inhibition of human SF539 cells incubated for 48 hrs by sulforhodamine B assay; settings: SF-539, 48 h; for TGI: read-out: pTGI (converted); method in brief: as §3
U-251 = assay: Growth inhibition of human U251 cells incubated for 48 hrs by sulforhodamine B assay; settings: U-251, 48 h; for TGI: read-out: pTGI (converted); method in brief: as §4
[11] = Growth inhibition of human OVCAR8 cells incubated for 48 hrs by sulforhodamine B assay; settings: OVCAR-8, 48 h; for TGI: read-out: pTGI (converted); method in brief: as §3
MDA-MB-231 = assay: Growth inhibition of human MDA-MB-231 cells incubated for 48 hrs by sulforhodamine B assay; settings: MDA-MB-231, 48 h; for CC50: read-out: pLC50 (the source's name) (converted); for TGI: read-out: pTGI (converted); method in brief: as §3
[12] = Growth inhibition of human MOLT4 cells assessed as cell growth at 10 uM incubated for 48 hrs by sulforhodamine B assay relative to control; settings: MOLT-4, 48 h, read-out: Activity; method in brief: as §1
A549 [13] = assay: Growth inhibition of human A549/ATCC cells assessed as cell growth at 10 uM incubated for 48 hrs by sulforhodamine B assay relative to control; settings: A549, 48 h, read-out: Activity; method in brief: as §1
NCI-H226 [14] = assay: Growth inhibition of human NCI-H226 cells assessed as cell growth at 10 uM incubated for 48 hrs by sulforhodamine B assay relative to control; settings: NCI-H226, 48 h, read-out: Activity; method in brief: as §1
[15] = Growth inhibition of human COLO205 cells assessed as cell growth at 10 uM incubated for 48 hrs by sulforhodamine B assay relative to control; settings: COLO 205, 48 h, read-out: Activity; method in brief: as §1
[16] = Growth inhibition of human HCT116 cells assessed as cell growth at 10 uM incubated for 48 hrs by sulforhodamine B assay relative to control; settings: HCT-116, 48 h, read-out: Activity; method in brief: as §1

CC(C)[C@@]12C[C@@H](NC(=O)CO)[C@@](C)(O1)[C@@H]1CC[C@@H](C)[C@H]1[C@@H]2OC(=O)c1ccc2ccccc2c1
growth at 10 µM (HT-29): 93.7%
growth at 10 µM [1]: 96.2%
growth at 10 µM (M14): 95.2%
growth at 10 µM (MDA-MB-435): 94%
growth at 10 µM (SK-MEL-2): 100%
growth at 10 µM (SK-MEL-5): 93.5%
growth at 10 µM [2]: 85%
growth at 10 µM [3]: 51.3%
growth at 10 µM (NCI/ADR-RES): 46.8%
growth at 10 µM [4]: 52.6%
growth at 10 µM [5]: 102%
growth at 10 µM (MCF7): 75.4%
growth at 10 µM (MDA-MB-468): 81.5%
GI50 (A549 [6]): 14.8 µM
LC50 (A549 [6]): 63.1 µM
TGI (A549 [6]): 30.2 µM
GI50 (NCI-H226 [7]): 13.2 µM
LC50 (NCI-H226 [7]): 85.1 µM
TGI (NCI-H226 [7]): 33.1 µM
GI50 (NCI-H460): 20.4 µM
CC50 (NCI-H460): 79.4 µM
TGI (NCI-H460): 40.7 µM
GI50 (NCI-H522): 15.5 µM
LC50 (NCI-H522): 56.2 µM
TGI (NCI-H522): 29.5 µM
GI50 (KM12): 17.4 µM
LC50 (KM12): 61.7 µM
TGI (KM12): 32.4 µM
GI50 [8]: 16.6 µM
LC50 (50% lethal concentration) [8]: 72.4 µM
TGI [8]: 34.7 µM
GI50 [9]: 13.5 µM
LC50 (lethal concentration, 50% net cell kill) [9]: 57.5 µM
TGI [9]: 28.2 µM
GI50 [10]: 15.5 µM
LC50 [10]: 55 µM
TGI [10]: 29.5 µM
GI50 (U-251): 16.2 µM
LC50 (concentration giving 50% net cell kill) (U-251): 56.2 µM
TGI (U-251): 30.2 µM
GI50 [11]: 6.46 µM
LC50 (concentration killing 50% of cells) [11]: 60.3 µM
TGI [11]: 22.4 µM
GI50 (MDA-MB-231): 15.1 µM
CC50 (MDA-MB-231): 67.6 µM
TGI (MDA-MB-231): 32.4 µM
growth at 10 µM [12]: 74.9%
growth at 10 µM (A549 [13]): 81%
growth at 10 µM (NCI-H226 [14]): 90.2%
growth at 10 µM [15]: 110%
growth at 10 µM [16]: 75.7%

C/C(=C\C(=O)O[C@H]1[C@@H]2[C@H](C)CC[C@H]2[C@]2(C)O[C@@]1(C(C)C)C[C@H]2NC(=O)CO)c1ccccc1
growth at 10 µM (HT-29): 98.7%
growth at 10 µM [1]: 103%
growth at 10 µM (M14): 100%
growth at 10 µM (MDA-MB-435): 106%
growth at 10 µM (SK-MEL-2): 104%
growth at 10 µM (SK-MEL-5): 101%
growth at 10 µM [2]: 102%
growth at 10 µM [3]: 61.2%
growth at 10 µM (NCI/ADR-RES): 72.2%
growth at 10 µM [4]: 99%
growth at 10 µM [5]: 109%
growth at 10 µM (MCF7): 89.7%
growth at 10 µM (MDA-MB-468): 101%
GI50 (A549 [6]): 47.9 µM
LC50 (A549 [6]): > 100 µM
TGI (A549 [6]): > 100 µM
GI50 (NCI-H226 [7]): 61.7 µM
LC50 (NCI-H226 [7]): > 100 µM
TGI (NCI-H226 [7]): > 100 µM
GI50 (NCI-H460): 38 µM
CC50 (NCI-H460): > 100 µM
TGI (NCI-H460): > 100 µM
GI50 (NCI-H522): 27.5 µM
LC50 (NCI-H522): > 100 µM
TGI (NCI-H522): 81.3 µM
GI50 (KM12): 33.9 µM
LC50 (KM12): > 100 µM
TGI (KM12): > 100 µM
GI50 [8]: 45.7 µM
LC50 (50% lethal concentration) [8]: > 100 µM
TGI [8]: > 100 µM
GI50 [9]: 26.9 µM
LC50 (lethal concentration, 50% net cell kill) [9]: > 100 µM
TGI [9]: > 100 µM
GI50 [10]: 49 µM
LC50 [10]: > 100 µM
TGI [10]: > 100 µM
GI50 (U-251): 43.7 µM
LC50 (concentration giving 50% net cell kill) (U-251): > 100 µM
TGI (U-251): > 100 µM
GI50 [11]: 7.59 µM
LC50 (concentration killing 50% of cells) [11]: > 100 µM
TGI [11]: > 100 µM
GI50 (MDA-MB-231): 38 µM
CC50 (MDA-MB-231): > 100 µM
TGI (MDA-MB-231): > 100 µM
growth at 10 µM [12]: 125%
growth at 10 µM (A549 [13]): 84.1%
growth at 10 µM (NCI-H226 [14]): 90.7%
growth at 10 µM [15]: 107%
growth at 10 µM [16]: 101%
